# Measured values reported in ChEMBL document CHEMBL4004822, “Thienopyrimidinone Based Sirtuin-2 (SIRT2)-Selective Inhibitors Bind in the Ligand Induced Selectivity Pocket” (J Med Chem, 2017).
# How the values were obtained:
# [1] = target: T1, NAD-dependent protein deacetylase sirtuin-2 (Homo sapiens) (UniProt Q8IXJ6); test: Inhibition of recombinant human C-terminal His-tagged SIRT2 (50 to 389 end residues) expressed in Escherichia coli at 10 uM using p53 derived (379 to 382 residues) fluorogenic peptide substrate RHKK(Ac)-AMC preincubated for 10 mins followed by substrate addition in presence of NAD+ by fluorescence assay relative to control
# T1 sequence (whole entry): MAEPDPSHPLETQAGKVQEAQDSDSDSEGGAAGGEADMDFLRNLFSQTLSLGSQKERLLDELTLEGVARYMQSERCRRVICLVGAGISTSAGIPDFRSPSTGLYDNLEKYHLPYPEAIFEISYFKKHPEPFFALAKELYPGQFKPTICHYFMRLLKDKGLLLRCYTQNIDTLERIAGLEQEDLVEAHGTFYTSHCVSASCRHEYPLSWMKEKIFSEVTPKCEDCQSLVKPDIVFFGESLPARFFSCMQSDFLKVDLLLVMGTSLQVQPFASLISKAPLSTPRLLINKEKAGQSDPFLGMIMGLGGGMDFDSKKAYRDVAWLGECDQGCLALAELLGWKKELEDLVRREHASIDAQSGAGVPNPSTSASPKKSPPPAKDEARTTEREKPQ
# How it was run: (§1)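 Two-step fluorogenic assay with p53 379–382 RHKK(Ac)-AMC. Compound (from 10 mM DMSO stock) preincubated ~10 min with human SIRT before substrate addition. Developer then releases fluorophore, read at ex 360/em 460 nm.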
# [2] = target: T2, NAD-dependent protein deacetylase sirtuin-2 (Homo sapiens, UniProt Q8IXJ6); test: Inhibition of recombinant human C-terminal His-tagged SIRT2 (50 to 389 end residues) expressed in Escherichia coli using p53 derived (379 to 382 residues) fluorogenic peptide substrate RHKK(Ac)-AMC preincubated for 10 mins followed by substrate addition in presence of NAD+ by fluorescence assay; how it was run: as §1
# T2 sequence (Q8IXJ6 whole entry): T1 sequence (whole entry)
inhibition [1],IC50 [2],SMILES
99%,1.18 µM,COc1ccc2ccccc2c1Cn1cnc2sc3c(c2c1=O)CCC(NC1CCCC1)C3 (stereo not given)
78%,5.24 µM,COc1ccc2ccccc2c1Cn1cnc2sc3c(c2c1=O)CCC(NCc1ccco1)C3 (stereo not given)
71%,13.1 µM,O=c1c2c3c(sc2ncn1Cc1ccc2ccccc2c1)CC(NCC1CCCO1)CC3 (stereo not given)
75%,4.22 µM,COc1ccccc1CNC1CCc2c(sc3ncn(Cc4ccc5ccccc5c4)c(=O)c23)C1 (stereo not given)
90%,1.9 µM,COc1ccc2ccccc2c1Cn1cnc2sc3c(c2c1=O)CCC(NCC1CCCO1)C3 (stereo not given)
89%,2.24 µM,COc1ccccc1CNC1CCc2c(sc3ncn(Cc4c(OC)ccc5ccccc45)c(=O)c23)C1 (stereo not given)
85%,1.85 µM,Cc1noc(C)c1CNC1CCc2c(sc3ncn(Cc4cccc5ccccc45)c(=O)c23)C1 (stereo not given)
72%,9.59 µM,COc1ccccc1CNC1CCc2c(sc3ncn(Cc4ccccc4OC)c(=O)c23)C1 (stereo not given)
79%,9.18 µM,COc1ccccc1Cn1cnc2sc3c(c2c1=O)CCC(NCC1CCCCC1)C3 (stereo not given)
70%,7.61 µM,O=c1c2c3c(sc2ncn1Cc1cccc2ccccc12)CC(NCc1ccco1)CC3 (stereo not given)
75%,7.59 µM,COc1ccc(CNC2CCc3c(sc4ncn(Cc5cccc6ccccc56)c(=O)c34)C2)cn1 (stereo not given)
76%,10.2 µM,COc1ccc(CNC2CCc3c(sc4ncn(Cc5ccc6ccccc6c5)c(=O)c34)C2)cn1 (stereo not given)
72%,11.7 µM,O=c1c2c3c(sc2ncn1Cc1ccc2ccccc2c1)CC(NCc1ccco1)CC3 (stereo not given)
95%,1.2 µM,COc1ccc2ccccc2c1Cn1cnc2sc3c(c2c1=O)CCC(NCc1ccncc1)C3 (stereo not given)
73%,4.07 µM,COc1ccc2ccccc2c1Cn1cnc2sc3c(c2c1=O)CCC(NCc1cccc(F)c1)C3 (stereo not given)
66%,10.3 µM,COc1ccc2ccccc2c1Cn1cnc2sc3c(c2c1=O)CCC(NCCc1cccnc1)C3 (stereo not given)
78%,3.2 µM,COc1ccc(CNC2CCc3c(sc4ncn(Cc5cccc6ccccc56)c(=O)c34)C2)cc1 (stereo not given)
85%,6.03 µM,COc1ccc2ccccc2c1Cn1cnc2sc3c(c2c1=O)CCC(NCC1CCOC1)C3 (stereo not given)

inhibition [1],IC50 [2],SMILES
95%,2.75 µM,COc1ccc2ccccc2c1Cn1cnc2sc3c(c2c1=O)CCC(NCCc1ccncc1)C3 (stereo not given)
97%,1.65 µM,COc1ccc2ccccc2c1Cn1cnc2sc3c(c2c1=O)CCC(NCC1CCCCC1)C3 (stereo not given)
83%,1.9 µM,COc1ccc(CNC2CCc3c(sc4ncn(Cc5c(OC)ccc6ccccc56)c(=O)c34)C2)cn1 (stereo not given)
91%,2.58 µM,O=c1c2c3c(sc2ncn1Cc1cccc(-c2ccccc2)c1)CC(NCC1CCOC1)CC3 (stereo not given)
68%,8.15 µM,COc1ccc2ccccc2c1Cn1cnc2sc(CCNC3CCOCC3)c(C)c2c1=O
94%,5.11 µM,COc1ccc2ccccc2c1Cn1cnc2sc3c(c2c1=O)CCC(NCc1c(C)nn(C)c1C)C3 (stereo not given)
83%,3.12 µM,COc1ccc2ccccc2c1Cn1cnc2sc3c(c2c1=O)CCC(NCc1ccccn1)C3 (stereo not given)
85%,5.61 µM,COc1ccccc1CNC1CCc2c(sc3ncn(Cc4cccc5cccnc45)c(=O)c23)C1 (stereo not given)
67%,12.5 µM,O=c1c2c3c(sc2ncn1Cc1cccc2ccccc12)CC(NCC1CCCO1)CC3 (stereo not given)
81%,5.06 µM,COc1ccc(Cn2cnc3sc4c(c3c2=O)CCC(NC2CCOCC2)C4)c2ccccc12 (stereo not given)
87%,4 µM,COc1ccc2ccccc2c1Cn1cnc2sc3c(c2c1=O)CCC(NCc1c(C)noc1C)C3 (stereo not given)
94%,2.43 µM,O=c1c2c3c(sc2ncn1Cc1cccc2cccnc12)CC(NCC1CCCCC1)CC3 (stereo not given)
69%,6.03 µM,COc1ccc2ccccc2c1Cn1cnc2sc3c(c2c1=O)CCC(NCc1cccs1)C3 (stereo not given)
69%,13.4 µM,COc1cccc(CNC2CCc3c(sc4ncn(Cc5ccccc5OC)c(=O)c34)C2)c1 (stereo not given)
87%,5.53 µM,O=c1c2c3c(sc2ncn1Cc1ccc2ccccc2c1)CC(NCC1CCCCC1)CC3 (stereo not given)
85%,4.2 µM,Cc1nn(C)c(C)c1CNC1CCc2c(sc3ncn(Cc4cccc5ccccc45)c(=O)c23)C1 (stereo not given)
75%,10.4 µM,COc1ccccc1Cn1cnc2sc3c(c2c1=O)CCC(NCc1ccccc1)C3 (stereo not given)

# Further lines, the compound ahead of its results:
SMILES,inhibition [1],IC50 [2]
O=c1c2c3c(sc2ncn1Cc1cccc(-c2ccccc2)c1)CC(NC1CCOCC1)CC3 (stereo not given),93%,1.74 µM
O=c1c2c3c(sc2ncn1Cc1cccc(-c2ccccc2)c1)CC(NC1CCCC1)CC3 (stereo not given),98%,1.52 µM
O=c1c2c3c(sc2ncn1Cc1cccc2cccnc12)CC(NCc1cccnc1)CC3 (stereo not given),91%,2.92 µM
O=c1c2c3c(sc2ncn1Cc1cccc2cccnc12)CC(NCc1cccc(F)c1)CC3 (stereo not given),94%,1.72 µM
O=c1c2c3c(sc2ncn1Cc1ccc2ccccc2c1)CC(NCc1cncnc1)CC3 (stereo not given),88%,5.3 µM
O=c1c2c3c(sc2ncn1Cc1cccc2cccnc12)CC(NC1CCCc2ccccc21)CC3 (stereo not given),80%,5.49 µM
COc1ccc(CNC2CCc3c(sc4ncn(Cc5ccc6ccccc6c5)c(=O)c34)C2)cc1 (stereo not given),86%,3.82 µM
COc1ccc(CNC2CCc3c(sc4ncn(Cc5cccc6cccnc56)c(=O)c34)C2)cc1 (stereo not given),95%,1.83 µM
O=c1c2c3c(sc2ncn1Cc1cccc2cccnc12)CC(NCc1ccc(Cl)cc1)CC3 (stereo not given),94%,1.27 µM
O=c1c2c3c(sc2ncn1Cc1ccc2ccccc2c1)CC(NCc1ccccn1)CC3 (stereo not given),81%,8.67 µM
Cc1nn(C)c(C)c1CNC1CCc2c(sc3ncn(Cc4ccc5ccccc5c4)c(=O)c23)C1 (stereo not given),87%,7.43 µM
O=c1c2c3c(sc2ncn1Cc1ccc2ccccc2c1)CC(NCc1ccccc1)CC3 (stereo not given),71%,5.45 µM
O=c1c2c3c(sc2ncn1Cc1cccc2cccnc12)CC(NCc1ccccn1)CC3 (stereo not given),87%,2.61 µM
COc1ccc(NC2CCc3c(sc4ncn(Cc5cccc6cccnc56)c(=O)c34)C2)cc1 (stereo not given),82%,2.48 µM
Cc1ccc(NC2CCc3c(sc4ncn(Cc5cccc6cccnc56)c(=O)c34)C2)cc1 (stereo not given),78%,4.25 µM
O=c1c2c3c(sc2ncn1Cc1cccc(-c2ccccc2)c1)CC(NCCN1CCOCC1)CC3 (stereo not given),77%,3.14 µM
O=c1c2c3c(sc2ncn1Cc1cccc2cccnc12)CC(NCCC1CCCCC1)CC3 (stereo not given),81%,5.85 µM
O=c1c2c3c(sc2ncn1Cc1cccc2ccccc12)CC(NCc1cccnc1)CC3 (stereo not given),89%,2.99 µM

SMILES,inhibition [1],IC50 [2]
O=c1c2c3c(sc2ncn1Cc1cccc2ccccc12)CC(NCc1ccccn1)CC3 (stereo not given),81%,7.68 µM
O=c1c2c3c(sc2ncn1Cc1cccc2ccccc12)CC(NCc1ccncc1)CC3 (stereo not given),92%,3.58 µM
O=c1c2c3c(sc2ncn1Cc1cccc2ccccc12)CC(NCc1cncnc1)CC3 (stereo not given),86%,6.45 µM
COc1ccc2ccccc2c1Cn1cnc2sc(CCNCc3ccncc3)c(C)c2c1=O,94%,2.93 µM
Cc1noc(C)c1CNC1CCc2c(sc3ncn(Cc4cccc5cccnc45)c(=O)c23)C1 (stereo not given),80%,6.94 µM
O=c1c2c3c(sc2ncn1Cc1ccc2ccccc2c1)CC(NCc1ccncc1)CC3 (stereo not given),92%,3.14 µM
O=c1c2c3c(sc2ncn1Cc1ccc2ccccc2c1)CC(NCCc1ccncc1)CC3 (stereo not given),72%,9.6 µM
O=c1c2c3c(sc2ncn1Cc1cccc2cccnc12)CC(Nc1ccc(F)cc1)CC3 (stereo not given),90%,0.97 µM
O=c1c2c3c(sc2ncn1Cc1cccc2cccnc12)CC(NCc1cccs1)CC3 (stereo not given),88%,2.56 µM
COc1ccc2ccccc2c1Cn1cnc2sc(CCNCc3cccnc3)c(C)c2c1=O,93%,2.15 µM
COc1ccc(CNCCc2sc3ncn(Cc4c(OC)ccc5ccccc45)c(=O)c3c2C)cc1,89%,3.36 µM
O=c1c2c3c(sc2ncn1Cc1cccc2cccnc12)CC(NC1CCc2ccccc21)CC3 (stereo not given),91%,3.09 µM
O=c1c2c3c(sc2ncn1Cc1cccc(-c2ccccc2)c1)CC(NCCC1CCCCC1)CC3 (stereo not given),90%,3.74 µM
O=c1c2c3c(sc2ncn1Cc1cccc2cccnc12)CC(NCc1ccccc1)CC3 (stereo not given),93%,2.5 µM
O=c1c2c3c(sc2ncn1Cc1ccc2ccccc2c1)CC(NCCc1cccnc1)CC3 (stereo not given),77%,8.68 µM
O=c1c2c3c(sc2ncn1Cc1cccc2cccnc12)CC(NCc1ccccc1Cl)CC3 (stereo not given),85%,3.8 µM
O=c1c2c3c(sc2ncn1Cc1cccc2ccccc12)CC(NCCc1cccnc1)CC3 (stereo not given),80%,9.57 µM
